Laboratory results taken from ChEMBL document CHEMBL4196108, “5-Aroylindoles Act as Selective Histone Deacetylase 6 Inhibitors Ameliorating Alzheimer's Disease Phenotypes” (J Med Chem, 2018).
Active and inactive are the calls of the source.

How the values were obtained:
[1] = target: T1, Protein deacetylase HDAC6 (Homo sapiens) (UniProt Q9UBN7); test: Inhibition of HDAC6 in human SH-SY5Y cells transfected with pCAX FLAG APP and pRK5-EGFP-Tau P301L plasmids assessed as reduction in Tau P301L mutant level in cytosol at 1 uM after 24 hrs by Western blot analysis; format: cell-based
T1 sequence (whole entry): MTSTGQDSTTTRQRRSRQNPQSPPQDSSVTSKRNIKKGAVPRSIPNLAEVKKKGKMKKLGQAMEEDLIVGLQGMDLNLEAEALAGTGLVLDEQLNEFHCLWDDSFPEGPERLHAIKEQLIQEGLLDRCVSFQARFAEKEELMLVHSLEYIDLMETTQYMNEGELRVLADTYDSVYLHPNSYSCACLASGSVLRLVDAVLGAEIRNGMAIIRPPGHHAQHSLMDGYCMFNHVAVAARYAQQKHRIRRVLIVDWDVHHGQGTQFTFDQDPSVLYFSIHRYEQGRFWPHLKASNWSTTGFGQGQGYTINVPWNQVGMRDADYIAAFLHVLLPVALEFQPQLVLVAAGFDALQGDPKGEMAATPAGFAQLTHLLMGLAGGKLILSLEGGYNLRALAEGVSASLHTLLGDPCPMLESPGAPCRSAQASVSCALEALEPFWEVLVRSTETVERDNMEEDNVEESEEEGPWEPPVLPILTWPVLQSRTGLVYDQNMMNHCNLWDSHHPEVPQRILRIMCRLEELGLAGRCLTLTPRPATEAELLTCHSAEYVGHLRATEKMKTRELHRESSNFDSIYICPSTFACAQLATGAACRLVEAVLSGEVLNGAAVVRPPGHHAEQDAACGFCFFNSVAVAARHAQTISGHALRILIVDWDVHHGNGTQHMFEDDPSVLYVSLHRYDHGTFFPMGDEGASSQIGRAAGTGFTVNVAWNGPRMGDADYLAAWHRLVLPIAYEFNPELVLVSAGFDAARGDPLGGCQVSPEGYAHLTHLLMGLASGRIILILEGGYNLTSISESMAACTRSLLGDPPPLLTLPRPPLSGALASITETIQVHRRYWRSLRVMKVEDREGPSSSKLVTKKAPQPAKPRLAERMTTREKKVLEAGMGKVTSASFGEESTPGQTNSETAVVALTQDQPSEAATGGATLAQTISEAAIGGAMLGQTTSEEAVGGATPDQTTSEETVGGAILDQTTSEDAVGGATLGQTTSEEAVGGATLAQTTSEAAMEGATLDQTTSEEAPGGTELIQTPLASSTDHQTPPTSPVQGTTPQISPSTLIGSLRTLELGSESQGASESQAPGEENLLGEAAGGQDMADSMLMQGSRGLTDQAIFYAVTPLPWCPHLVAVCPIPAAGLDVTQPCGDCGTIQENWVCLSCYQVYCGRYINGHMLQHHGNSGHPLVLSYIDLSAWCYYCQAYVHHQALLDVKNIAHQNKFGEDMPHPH
Summary of the method: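 Cotransfected SH-SY5Y cells (1 × 10^7) treated 24 h at 1 µM, lysed in sucrose/HEPES pH 7.2 buffer; 190,000 g supernatant = cytosol. Pellet treated with 5 µM nocodazole, re-spun; residual pellet extracted with sodium carbonate pH 11.5 and washed in 1% SDS to give aggregate fraction. Equal protein by SDS-PAGE immunoblot.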

[2] = target: T1, Protein deacetylase HDAC6 (Homo sapiens); test: Inhibition of HDAC6 in human SH-SY5Y cells transfected with pCAX FLAG APP and pRK5-EGFP-Tau P301L plasmids assessed as increase in HSP90 acetylation at 1 uM after 24 hrs by coimmunoprecipitation analysis; format: cell-based
Summary of the method: (§1)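 SH-SY5Y and Neuro-2a cells cotransfected 24 h with APP695/Tau P301L plasmids, treated 24 h at 1 µM (ACY-1215 reference). 30 µg lysate immunoprecipitated overnight at 4 °C with anti-HDAC6 or anti-acetyl-lysine antibodies plus protein A/G beads, run on 8% SDS-PAGE, probed for Hsp90; Hsp70 by immunoblot. Three independent experiments.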

[3] = target: T2, Protein deacetylase HDAC6 (Mus musculus) (UniProt Q9Z2V5); test: Inhibition of HDAC6 in mouse Neuro-2a cells transfected with pCAX FLAG APP and pRK5-EGFP-Tau P301L plasmids assessed as increase in HSP90 acetylation at 1 uM after 24 hrs by coimmunoprecipitation analysis; format: cell-based; summary of the method: as §1
T2 sequence (whole entry): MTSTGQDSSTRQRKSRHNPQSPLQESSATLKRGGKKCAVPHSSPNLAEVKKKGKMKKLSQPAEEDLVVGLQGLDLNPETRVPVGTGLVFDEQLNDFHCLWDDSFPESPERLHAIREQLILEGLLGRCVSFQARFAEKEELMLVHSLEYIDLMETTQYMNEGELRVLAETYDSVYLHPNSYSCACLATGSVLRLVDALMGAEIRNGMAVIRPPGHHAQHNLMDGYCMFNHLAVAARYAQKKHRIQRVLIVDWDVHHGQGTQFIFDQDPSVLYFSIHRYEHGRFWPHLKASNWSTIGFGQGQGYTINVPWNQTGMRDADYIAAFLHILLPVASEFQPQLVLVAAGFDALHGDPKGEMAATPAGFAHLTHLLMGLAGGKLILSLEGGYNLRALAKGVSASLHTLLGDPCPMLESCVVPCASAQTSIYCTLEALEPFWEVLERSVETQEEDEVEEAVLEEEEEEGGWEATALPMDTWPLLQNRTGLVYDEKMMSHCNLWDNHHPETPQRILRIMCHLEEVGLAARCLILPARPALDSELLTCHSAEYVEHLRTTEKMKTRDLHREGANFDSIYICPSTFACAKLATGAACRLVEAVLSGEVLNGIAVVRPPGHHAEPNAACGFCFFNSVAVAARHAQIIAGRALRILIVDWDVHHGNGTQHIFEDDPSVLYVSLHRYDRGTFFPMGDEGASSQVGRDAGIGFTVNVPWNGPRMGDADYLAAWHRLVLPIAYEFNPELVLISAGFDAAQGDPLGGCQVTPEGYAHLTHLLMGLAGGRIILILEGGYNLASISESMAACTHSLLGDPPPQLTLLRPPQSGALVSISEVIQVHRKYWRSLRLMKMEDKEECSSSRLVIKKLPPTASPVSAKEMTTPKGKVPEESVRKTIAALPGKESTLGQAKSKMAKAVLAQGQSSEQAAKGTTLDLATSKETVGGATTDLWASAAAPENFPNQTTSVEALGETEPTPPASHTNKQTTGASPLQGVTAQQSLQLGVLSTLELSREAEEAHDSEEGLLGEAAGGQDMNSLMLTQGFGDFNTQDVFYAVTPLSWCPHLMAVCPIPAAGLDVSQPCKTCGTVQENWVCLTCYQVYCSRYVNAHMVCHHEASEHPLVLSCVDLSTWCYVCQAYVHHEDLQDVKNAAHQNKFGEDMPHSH

Mus musculus = test: In vivo inhibition of HDAC6 in 3xTg-AD transgenic mouse brain hippocampal CA1 region assessed as downregulation of Tau phosphorylation at Ser396 residue at 50 mg/kg, po administered daily for 3 months by Western blot analysis

Measured: inhibition

COc1ccc(C(=O)c2ccc3c(ccn3Cc3ccc(C(=O)NO)cc3)c2)cc1
active: all assays above
